High-throughput results (PubChem)
Compounds with a hit are over-represented: about 12% of the library has one in this group of screens.
Arbovirus anti – antivirals against arbovirus infection | arbovirus infection cell-based antiviral screen | 200,000 compounds, 0.37% hits | inhibition, % at 10 µM | AID 1251; in the data active = inhibition above about 30%
Rad51 HR inh – blocks human Rad51 in homologous recombination. hRad51 DNA strand exchange, fluorescence dequenching. AID 1385. inhibition, % at 10 µM. 200,000 compounds, 0.085% hits;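 active = inhibition above 40% at the single screening dose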
Target sequence (Q06609 whole entry, looked up): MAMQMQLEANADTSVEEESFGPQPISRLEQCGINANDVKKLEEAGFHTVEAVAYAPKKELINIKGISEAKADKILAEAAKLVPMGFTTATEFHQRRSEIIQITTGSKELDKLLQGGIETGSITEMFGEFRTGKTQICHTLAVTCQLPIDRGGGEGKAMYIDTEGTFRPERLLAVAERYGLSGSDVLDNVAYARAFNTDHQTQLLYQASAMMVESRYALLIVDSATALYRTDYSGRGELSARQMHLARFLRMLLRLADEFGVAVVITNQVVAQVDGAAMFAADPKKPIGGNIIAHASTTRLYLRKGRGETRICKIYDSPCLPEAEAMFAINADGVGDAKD
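Test system: preformed human Rad51 ssDNA filaments. Compound dosing: single dose, 10 µM final compound. Incubation: filaments 15 min 37 °C, then compound 30 min. Technique: FRET fluorescence dequenching, excitation 485 nm, emission 520 nm. Read-out basis: percent inhibition from fluorescence, normalised to plate control and blank means. Benchmarks: plate controls and plate blanks.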
CHOP inhibitor – CHOP inhibition in unfolded protein response. CHO-K1 CHOP-promoter luciferase, tunicamycin-induced, 15-18 h. inhibition, % at 10 µM. 220,000 compounds, 3.8% hits. AID 2732;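 active = compounds that reduced the stress-induced luciferase reporter signal by more than about 70% of percent inhibition, limit read from the data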
L major viab – inhibitors of Leishmania major promastigote growth | Leishmania major promastigotes, resazurin fluorescence viability | inhibition, % at 10 µM | 200,000 compounds, 9% hits;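 note: promastigotes grown with compound for 44 hours at 28 °C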
Wee1 stabilizer – human Wee1 degradation inhibition, primary screen; P30291; HeLa Luc-Wee1K328M stability, luciferase luminescence; 100% = proteasome inhibitor MG132 effect; reporter increase, % at 5 µM; 220,000 compounds, 1.2% hits; AID 1321;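 active = activation above the mean of all tested compounds plus 3 SD, set per screening run, cut at about 8.8% in these data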;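 note: cells exposed to compound for 20 h before luminescence read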
PKD1 inh – PKD1 (human) kinase inhibition; Q15139; PKD1 kinase fluorescence polarization assay; inhibition, % (no concentration beside the values); 200,000 compounds, 0.056% hits
Large screens that a line does not name were inactive. Cut-off read from the data, not from the text of the source, unless noted: active = inhibition above about 50%; inactive = the rest.

CCOC(=O)c1c(C)nc2sc(C(=O)Nc3ccc(OC)cc3)c(N)c2c1-c1ccc(OC)cc1	none
N#CCCn1cc(C(=O)N2CCCCC2)c(-c2ccc([N+](=O)[O-])cc2)n1	none
CC(=O)/C(C#N)=C1\NC(=O)C(Cc2ccccc2C)S1 (stereo unspecified)	none (no result: Arbovirus anti, L major viab, PKD1 inh)
CCc1ccc2[nH]c(=O)c(CN(Cc3nnnn3C3CCCC3)C3CCCCC3)cc2c1	CHOP inhibitor 78.0
CC(=O)N1CCCC(C(=O)c2ccc3c4c(cccc24)CC3)C1 (stereo unspecified)	none
CCCC(c1nnnn1C(C)(C)CC)N(Cc1ccco1)Cc1cc2ccc(OC)cc2[nH]c1=O (stereo unspecified)	CHOP inhibitor 91 (no result: Rad51 HR inh)
CCOC(=O)c1cccc(Nc2ncnc3ccccc23)c1	none
COc1ccccc1N(C)S(=O)(=O)c1ccc(C(=O)OCC(=O)c2c[nH]c3ccccc23)cc1	L major viab 100
COC(=O)c1ccc([C@H]2C=C(C(=O)O)O[C@@H](OCc3ccc(CO)cc3)C2)cc1	none (no result: Arbovirus anti, L major viab, Wee1 stabilizer, PKD1 inh)
CCOC(=O)C1CCCN(C(=O)COc2ccc(S(=O)(=O)N(CC)c3ccccc3)cc2)C1 (stereo unspecified)	none
Cc1nc2ccccn2c1C(=O)CSc1cccc(Cl)c1	none
O=C(Cn1cc2c(n1)CCCCC2)NC1CCN(Cc2ccccc2)CC1	L major viab 83 (no result: Wee1 stabilizer)
COc1ccc(-c2csc(-c3[nH]cnc3N)n2)cc1	L major viab 96
CCOC(=O)C1(Cc2ccccc2)CCN(Cc2cccc3c2OCO3)CC1	L major viab 66
COc1ccc(CN(CCN(C)C)Cc2ccccc2)c(OC)c1	L major viab 100
COc1ccccc1N(C)S(=O)(=O)c1ccc(C(=O)OCC(=O)Nc2ccccc2F)cc1	Wee1 stabilizer 11
CCOC(=O)c1c(C)nc2sc(C(=O)Nc3ccc(C(C)=O)cc3)c(N)c2c1-c1ccc(OC)cc1	L major viab 95
CCC(C)(C(=O)NC1CCCCC1)N(C(=O)C1CCC(=O)N1)c1ccc(C)cc1 (stereo unspecified)	CHOP inhibitor 71
Cc1ccc(C(C(=O)Nc2ccc3c(c2)OCO3)N(C)C(=O)/C=C\c2ccc3c(c2)OCO3)cc1 (stereo unspecified)	L major viab 87
CCCCCCn1nc(C(=O)OCC(=O)NC2CCS(=O)(=O)C2)c2ccccc2c1=O (stereo unspecified)	none
COc1ccccc1N1CCN(/N=C/C(Cl)=C/c2ccccc2)CC1	none (no result: Arbovirus anti, Rad51 HR inh, L major viab, PKD1 inh)
C#CCOCCOCCOCCNc1nc(N2CCN(C(=O)[C@H](CCC(=O)O)n3cc(C(N)CO)nn3)CC2)nc(N2CCN(C(=O)[C@H](CCC(=O)O)n3cc(C(N)CC(C)C)nn3)CC2)n1 (stereo partly specified)	none (no result: Arbovirus anti, L major viab, Wee1 stabilizer, PKD1 inh)
COc1ccc(NC(=S)N2CCN(C/C=C/c3ccccc3)CC2)cc1	L major viab 86
CC1CCN(CCC(=O)Nc2ccc(Br)cc2)CC1	none (no result: Arbovirus anti, CHOP inhibitor)
CCc1ccc2nc(N=C(N)N)nc(C)c2c1	L major viab 96
CC(C(=O)NCCCc1ccccc1)c1ccc([N+](=O)[O-])cc1 (stereo unspecified)	none
CCn1c(COc2ccccc2)nnc1SCc1ccc(C#N)cc1	none (no result: Rad51 HR inh)
Cc1ccc(C)n1-n1c(C)nc2sc(-c3ccccc3)cc2c1=O	CHOP inhibitor 77
COc1ccc(/C=c2\s/c(=C/C(=O)c3ccc(C)cc3)[nH]c2=O)cc1OC	CHOP inhibitor 100
CC(C)(C)OC(=O)CNC(=O)c1nc[nH]c1C(=O)NCC(=O)OC(C)(C)C	none (no result: Arbovirus anti, L major viab, Wee1 stabilizer, PKD1 inh)
CN(C)CCCNC(=S)N1CCn2c(nc3ccccc32)C1	L major viab 51.4
Cc1occc1-c1nnc(SCC(=O)N(C)CCC#N)n1N	none
CC(O)CNCCNCc1c(OCc2ccccc2)ccc2ccccc12 (stereo unspecified)	L major viab 100.7
O=C(CSc1nnc(NC(=O)Cc2ccc(F)cc2)s1)NCc1ccco1	Wee1 stabilizer 10.0
COc1cccc(C2c3c(-c4cc(Cl)c(C)cc4O)n[nH]c3C(=O)N2Cc2cccnc2)c1 (stereo unspecified)	CHOP inhibitor 75
COc1ccc(CCN(Cc2nc3ccccc3c(=O)[nH]2)C(=O)c2ccco2)cc1	none
Cc1ccc(-c2csc(NC(=O)CCCc3cccs3)n2)cc1	none
Cc1ccc(C(=O)CC(=O)COc2ccc(Cl)cc2C)cc1	L major viab 91 (no result: Rad51 HR inh)
COc1ccccc1N=Nc1nc(-c2ccccc2)c(-c2ccccc2)[nH]1	L major viab 67 (no result: Rad51 HR inh)
CCOC(=O)c1cc(C)sc1/N=C/C1C(=O)CC(C)(C)CC1=O	none
Cc1ccc(-c2nnc(-n3ncc(C#N)c3N)c3ccccc23)cc1C	none
CN(C)c1ccc(/C=C(\C#N)C(=O)c2ccccc2)cc1	Wee1 stabilizer 9.3 (no result: Arbovirus anti, Rad51 HR inh, L major viab, PKD1 inh)
Cc1ccc2nc(NC(=O)C3CCCN3C(=O)OC(C)(C)C)sc2c1 (stereo unspecified)	none (no result: Rad51 HR inh)
CC1=C(C(=O)Nc2ccccc2C)C(c2ccc(C)o2)n2c(s/c(=C/c3ccccc3)c2=O)=N1 (stereo unspecified)	L major viab 75
CCOc1cc(/C=N/O)ccc1OS(=O)(=O)c1ccc(C)cc1	none
CCOC(=O)c1nnc(-c2ccc(C)cc2)nc1Oc1ccccc1Cl	CHOP inhibitor 78
O=C1C(Cl)=C(N2CCN(c3ccccc3[N+](=O)[O-])CC2)C(=O)c2ccccc21	L major viab 100
CCc1nc(-c2ccc(-c3ccc(OC)cc3)nc2OC)no1	CHOP inhibitor 77
N#C/C(=C\c1ccc(Cl)cc1)C(=O)Nc1cccnc1	none (no result: Arbovirus anti, L major viab, PKD1 inh)
Clc1cccc(NCc2nnc(SCc3ccccc3)o2)c1	CHOP inhibitor 71
O=C(COC(=O)[C@H](Cc1c[nH]c2ccccc12)NC(=O)c1ccc(Cl)cc1)Nc1ccc2c(c1)OCO2	CHOP inhibitor 82, L major viab 100
CCOC(=O)C(=Cc1ccc(-n2cncn2)cc1)C(=O)OCC	L major viab 77
Cc1ccccc1CN(c1ccc(C(=O)N2CCc3ccccc3C2)cc1)S(C)(=O)=O	L major viab 70
O=C(O)CC(NC(=O)C1CCCCC1)c1ccc(OC2CCCC2)cc1 (stereo unspecified)	none
CCc1ccc(-c2cc(C(F)(F)F)n3nc(C(=O)Nc4c(C)nn(Cc5ccc(F)cc5)c4C)cc3n2)s1	L major viab 64.2
COc1ccc(NC(=O)COC(=O)Cc2c(F)cccc2Cl)cc1OC	none
O=C1C2C3C=CC(C3=C3CCCCC3)C2C(=O)N1Cc1ccccc1 (stereo unspecified)	CHOP inhibitor 86
O=C(CSc1nncs1)NCc1ccc(F)cc1	none
COc1cccc(C(=O)c2c[nH]c(C(=O)NCCCN3CCOCC3)c2)c1	none
Clc1ccc(Cc2noc(CN3CCN(c4ccccc4)CC3)n2)c(Cl)c1	none
Fc1ccc(CNC(=S)Nc2cccc(C(F)(F)F)c2)cc1	none
COc1ccccc1N(C)S(=O)(=O)c1ccc(C(=O)NC2=NCCS2)cc1	L major viab 96
c1ccc(CC2CCN(c3nc4ccccc4n4nnnc34)CC2)cc1	none
COc1cc([N+](=O)[O-])ccc1NC(=O)CC(C)C	none (no result: Rad51 HR inh)
